# Reference: ChEMBL document CHEMBL1143139, “Structure-activity studies on splitomicin derivatives as sirtuin inhibitors and computational prediction of binding mode” (J Med Chem, 2008)
# pIC50: −log10 of the molar value. The source made the active and inactive calls. No cut-off for these calls is given here.
# System: MCF7
# Experiment: Induction of tubulin hyperacetylation in human MCF7 cells at 100 uM by Western blot
# Assay type: functional, cell-based
# Outline: (§1)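 MCF-7 cells seeded at 500000/well, treated 24 h later with compound or DMSO for 8 h at 37 °C. PBS-washed cells lysed in Tris-HCl pH 7.5, EDTA, NaCl, 0.5% NP-40 plus protease inhibitors. Protein quantified by BCA before Western blotting.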
row,SMILES,Activity
1,Cc1ccc(C2CC(=O)Oc3ccc4cc(Br)ccc4c32)cc1 (stereo not drawn),Active
2,Cc1ccc([C@H]2CC(=O)Oc3ccc4cc(C)ccc4c32)cc1,Active

# Molecular target: T1, NAD-dependent protein deacetylase sirtuin-2 (Homo sapiens) (UniProt Q8IXJ6)
# T1 sequence (whole entry): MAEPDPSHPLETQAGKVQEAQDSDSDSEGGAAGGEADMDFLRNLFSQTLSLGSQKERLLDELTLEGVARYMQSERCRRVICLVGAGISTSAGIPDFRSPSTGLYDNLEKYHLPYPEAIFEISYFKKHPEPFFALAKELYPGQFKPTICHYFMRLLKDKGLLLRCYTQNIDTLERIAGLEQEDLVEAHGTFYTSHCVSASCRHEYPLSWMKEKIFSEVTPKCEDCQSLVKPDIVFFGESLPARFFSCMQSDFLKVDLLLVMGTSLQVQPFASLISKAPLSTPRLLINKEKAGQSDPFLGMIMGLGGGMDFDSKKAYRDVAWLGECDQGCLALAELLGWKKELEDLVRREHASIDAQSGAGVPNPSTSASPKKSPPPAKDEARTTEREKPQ
# Experiment: Inhibition of human recombinant Sirt2 expressed in Escherichia coli BL21 at 40 uM by fluorescent deacetylase assay
# Outline: (§2)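 Full-length human Sirt2, N-terminal His6 tag, expressed in E. coli BL21 (IPTG 0.1 mM, 2 h). 60 µL reaction with fluorescent acetyl-lysine substrate ZMAL 10.5 µM, NAD+ 500 µM, inhibitor from DMSO stock, 4 h at 37 °C. Deacetylated product developed by tryptic digest; fluorescence at ex 390/em 460 nm. Inhibition calculated versus no-inhibitor control; at least duplicate.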
Activity,inhibition,SMILES
inactive,,NC(=O)c1ccc2c3c(ccc2c1)OC(=O)CC3c1ccccc1 (stereo not drawn)
inactive,,COc1ccc2ccc3c(c2c1)C(c1ccccc1)CC(=O)O3 (stereo not drawn)
,25.9%,N#Cc1ccc2c3c(ccc2c1)OC(=O)CC3c1ccccc1 (stereo not drawn)
,49.1%,O=C1CC(c2ccccc2)c2c(ccc3ccccc23)O1 (stereo not drawn)
,31.5%,O=C1CC(c2ccccc2)c2c(ccc3ccccc23)N1 (stereo not drawn)
,4.2%,O=C1CC(c2ccc(-c3ccccc3)cc2)c2c(ccc3ccccc23)N1 (stereo not drawn)
,16.9%,O=C1CC(c2ccc(F)cc2)c2c(ccc3ccccc23)N1 (stereo not drawn)
,25.6%,CCc1ccc2c3c(ccc2c1)OC(=O)CC3c1ccccc1 (stereo not drawn)
,26.2%,O=C1CC(c2ccccc2)c2c(ccc3cc(-c4ccccc4)ccc23)O1 (stereo not drawn)

# More lines, now with the values behind:
SMILES,Activity,inhibition
O=C1CC(Cc2ccccc2)c2c(ccc3cc(Br)ccc23)O1 (stereo not drawn),,21.1%
O=C1CC(c2ccccc2)c2c(cc(Br)c3cc(Br)ccc23)O1 (stereo not drawn),,9.6%

# System: MCF7
# Experiment: Antiproliferative activity against human MCF7 cells by MTT assay
# Assay type: functional
# Outline: (§3)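 MCF-7 cells in RPMI-1640 with 10% FBS, L-glutamine and penicillin/streptomycin at 37 °C, 5% CO2; 5000 cells/well, compound or DMSO vehicle added 24 h after seeding, then 72 h exposure.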
row,GI50,SMILES
1,43 µM,Cc1ccc(C2CC(=O)Oc3ccc4cc(Br)ccc4c32)cc1 (stereo not drawn)
2,84 µM,Cc1ccc([C@H]2CC(=O)Oc3ccc4cc(C)ccc4c32)cc1
3,99 µM,Cc1ccc(C2CC(=O)Oc3ccc4cc(C)ccc4c32)cc1 (stereo not drawn)

# System: MCF7
# Experiment: Induction of tubulin hyperacetylation in human MCF7 cells at 10 uM by Western blot
# Assay type: functional, cell-based
# Outline: as §1
row,SMILES,Activity
1,O=C(CCCCCCC(=O)Nc1ccccc1)NO,Active
2,NC(=O)[C@H]1CCCCc2c1[nH]c1ccc(Cl)cc21,Active

# Molecular target: T1, NAD-dependent protein deacetylase sirtuin-2 (Homo sapiens)
# Experiment: Inhibition of human recombinant Sirt2 expressed in Escherichia coli BL21 at 100 uM by fluorescent deacetylase assay
# Outline: as §2
row,inhibition,SMILES
1,35.1%,Cc1ccc([C@@H]2CC(=O)Oc3ccc4cc(C)ccc4c32)cc1
2,41.8%,Cc1ccc2c3c(ccc2c1)OC(=O)C[C@H]3c1ccccc1

# Molecular target: T1, NAD-dependent protein deacetylase sirtuin-2 (Homo sapiens)
# Experiment: Inhibition of human recombinant Sirt2 expressed in Escherichia coli BL21 at 20 uM by fluorescent deacetylase assay
# Outline: as §2
inhibition,Activity,SMILES
20.6%,,O=C1CC(c2ccccc2)c2c(ccc3cc(-c4ccc(-c5ccccc5)cc4)ccc23)O1 (stereo not drawn)
21.8%,,O=C1CC(c2ccccc2)c2c(ccc3cc(O)ccc23)O1 (stereo not drawn)
,inactive,O=C1CC(c2cccnc2)c2c(ccc3ccccc23)N1 (stereo not drawn)
37.5%,,O=C1CC(c2ccccc2)c2c(ccc3cc(-c4cccc(O)c4)ccc23)O1 (stereo not drawn)
24%,,CC(=O)c1ccc2c3c(ccc2c1)OC(=O)CC3c1ccccc1 (stereo not drawn)
15.1%,,O=C1CC(c2ccccc2)c2c(ccc3cc(-c4ccc5ccccc5c4)ccc23)O1 (stereo not drawn)
18.4%,,O=C1CC(c2ccccc2)c2c(ccc3cc(-c4cccnc4)ccc23)O1 (stereo not drawn)

# Further lines, the compound ahead of its results:
SMILES,inhibition,Activity
CC(=O)Nc1cccc(-c2ccc3c4c(ccc3c2)OC(=O)CC4c2ccccc2)c1 (stereo not drawn),22.2%,
COc1cc(C2CC(=O)Oc3ccc4cc(C)ccc4c32)ccc1C (stereo not drawn),9.2%,
CC(C)(C)c1ccc(C2CC(=O)Oc3ccc4cc(Br)ccc4c32)cc1 (stereo not drawn),46.8%,
CC(=O)Nc1cccc(C2CC(=O)Oc3ccc4cc(C)ccc4c32)c1 (stereo not drawn),17.1%,
Cc1ccc2c3c(ccc2c1)OC(=O)CC3c1cccc(O)c1 (stereo not drawn),15.4%,
O=C1CC(c2ccc(Cl)cc2)c2c(ccc3cc(Br)ccc23)O1 (stereo not drawn),28.5%,
COc1cc(C2CC(=O)Oc3ccc4cc(Br)ccc4c32)ccc1C (stereo not drawn),6.3%,
COc1ccccc1C1CC(=O)Oc2ccc3cc(Br)ccc3c21 (stereo not drawn),17.4%,
Cc1ccc2c3c(ccc2c1)OC(=O)CC3c1ccc(Cl)cc1 (stereo not drawn),26.7%,
O=C1CC(c2ccc(Cl)c(Cl)c2)c2c(ccc3cc(Br)ccc23)O1 (stereo not drawn),42.3%,
O=C1CCc2c(ccc3cc(Br)ccc23)O1,,inactive
Cc1ccc2c3c(ccc2c1)OC(=O)CC3c1ccc(-c2ccccc2)cc1 (stereo not drawn),28.3%,

# Molecular target: T2, NAD-dependent protein deacetylase sirtuin-2 (Homo sapiens, UniProt Q8IXJ6)
# T2 sequence (Q8IXJ6 whole entry): T1 sequence (whole entry)
# Experiment: Inhibition of human recombinant Sirt2 expressed in Escherichia coli BL21 by fluorescent deacetylase assay
row,pIC50,SMILES
1,5.47,Cc1ccc2c3c(ccc2c1)OC(=O)C[C@@H]3c1ccccc1
2,5.28,O=C1CC(c2ccccc2)c2c(ccc3cc(Br)ccc23)O1 (stereo not drawn)
3,4.71,O=C1CC(c2ccccc2)c2c(ccc3cc(I)ccc23)O1 (stereo not drawn)
4,5.19,O=C1CC(c2ccccc2)c2c(ccc3cc(Br)ccc23)N1 (stereo not drawn)
5,4.97,Cc1ccc2c3c(ccc2c1)OC(=O)CC3c1ccccc1 (stereo not drawn)

# The remaining lines, values behind:
row,SMILES,pIC50
1,Cc1cccc(C2CC(=O)Oc3ccc4cc(C)ccc4c32)c1 (stereo not drawn),5.36
2,O=C1CC(c2cccc(F)c2)c2c(ccc3cc(Br)ccc23)O1 (stereo not drawn),5.49
3,Cc1ccc2c3c(ccc2c1)OC(=O)CC3c1cccc(C#N)c1 (stereo not drawn),5.51
4,Cc1ccc(C2CC(=O)Oc3ccc4cc(Br)ccc4c32)cc1F (stereo not drawn),5.70
5,Cc1ccc2c3c(ccc2c1)OC(=O)CC3c1cccc(C(N)=O)c1 (stereo not drawn),4.70
6,COc1ccc(C2CC(=O)Oc3ccc4cc(Br)ccc4c32)cc1 (stereo not drawn),5.27
7,COc1cccc(C2CC(=O)Oc3ccc4cc(Br)ccc4c32)c1 (stereo not drawn),5.64
8,Cc1ccc2c3c(ccc2c1)OC(=O)CC3c1cccc(Br)c1 (stereo not drawn),5.01
9,Cc1ccc(C2CC(=O)Oc3ccc4cc(Br)ccc4c32)cc1 (stereo not drawn),5.82
10,O=C1CC(c2cccc(Br)c2)c2c(ccc3cc(Br)ccc23)O1 (stereo not drawn),5.00
11,O=C1CC(c2ccc(F)c(F)c2)c2c(ccc3cc(Br)ccc23)O1 (stereo not drawn),4.71
12,Cc1ccc(C2CC(=O)Oc3ccc4cc(Br)ccc4c32)cc1Cl (stereo not drawn),5.64
13,Cc1ccc([C@H]2CC(=O)Oc3ccc4cc(C)ccc4c32)cc1,6.00
14,O=C1CC(c2ccc(F)cc2)c2c(ccc3cc(Br)ccc23)O1 (stereo not drawn),5.10
15,Cc1ccc2c3c(ccc2c1)OC(=O)CC3c1ccc(C)c(F)c1 (stereo not drawn),5.47
16,Cc1ccc(C2CC(=O)Oc3ccc4cc(C)ccc4c32)cc1 (stereo not drawn),5.82

# System: MCF7
# Experiment: Growth inhibition of human MCF7 cells at 500 uM by MTT assay
# Assay type: functional
# Outline: as §3
row,SMILES,Inhibition
1,Cc1ccc([C@@H]2CC(=O)Oc3ccc4cc(C)ccc4c32)cc1,74%
2,Cc1ccc2c3c(ccc2c1)OC(=O)CC3c1cccc(C(N)=O)c1 (stereo not drawn),64%
3,O=C1CC(c2ccccc2)c2c(ccc3cc(-c4ccccc4)ccc23)O1 (stereo not drawn),57%
